Test results reported in publication PMC4019989 (Clinical cancer research : an official journal of the …, 2009).
Where two headings read alike, the source gives them in different places.

Assays:
[1] = tested on: chymotrypsin-like activity of the proteasome; conditions: monkeys; i.v. for 5 consecutive days; multiple tissues; well tolerated; cited from earlier work
[2] = tested on: 20S chymotrypsin-like proteasome activity; type: in vivo, human
Procedure, shortened: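 Chymotrypsin-like proteasome activity in patient whole blood and PBMCs, read with a fluorogenic substrate. Samples: cycle 1 day 1 predose, 1 and 24 h postdose; predose and 1 h postdose on cycle 1 day 5 and day 1 of cycles 2 and 3. Dosing was i.v. push days 1–5 with 9-d rest. Percent activity is each sample's specific activity relative to cycle 1 day 1 predose. Mean ± SEM.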

[3] = tested on: bortezomib-resistant MM cell lines; conditions: bortezomib-resistant MM cell lines and patient samples; cited from earlier work
[4] = tested on: relapsed or refractory hematologic malignancies; test: Antitumor activity; type: in vivo, human
Procedure, shortened: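 Relapsed/refractory MM, NHL, Hodgkin's or Waldenström's patients got the test compound as an i.v. push over 1–2 min on days 1–5, then 9 d rest (14-d cycles). Doses were 1.2–20 mg/m2, escalated in cohorts of three, continued until unacceptable toxicity or progression. Response used EBMT criteria (MM) and International Working Group criteria (NHL, Hodgkin's). For Waldenström's: complete = total resolution, partial = >50% resolution with no new disease.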

[5] = tested on: chymotrypsin-like activity of the proteasome; conditions: rats; i.v. for 5 consecutive days; multiple tissues; well tolerated; cited from earlier work
Plasma pharmacokinetics = type: in vivo, human; conditions: for AUCinf, Mean: included C0; for AUClast, Mean: includes C0; for half-life / C0 / Cmax / Tmax / clearance: human, plasma, iv
Procedure, shortened: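 Drug went in as an i.v. push over 1–2 min. Cycle 1 blood was drawn predose and at 5, 15, 30 min and 1, 2, 4 h postdose, plus predose and 30 min postdose on cycle 1 day 5 and day 1 of cycles 2 and 3. Plasma was assayed by validated LC/MS (lower limit of detection 0.10 μg/mL). Parameters came from pharmacokinetic analysis and modelling.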

[6] = tested on: primary acute myeloid leukemia blasts; conditions: tested at nanomolar levels (0.1-100 nmol/L); cited from earlier work
[7] = 11 mg/m^2 i.v. push, n = 2, plasma
[8] = 15 mg/m^2 i.v. push, n = 5, plasma
[9] = 20 mg/m^2 i.v. push, n = 4, plasma

Question: Which “Proteasome (chymotrypsin-like activity) inhibition” value [1] does the source give for `CC(C)C[C@H](NC(=O)[C@H](CCc1ccccc1)NC(=O)CN1CCOCC1)C(=O)N[C@@H](Cc1ccccc1)C(=O)N[C@@H](CC(C)C)C(=O)[C@@]1(C)CO1` [carfilzomib] here?
Answer: The value was over 80%.

Question: And the “Recovery of proteasome activity in PBMCs” value ([2]; during the 9-day rest period)?
Answer: The value was “generally returned to baseline”.

Question: What about the “Recovery of proteasome activity in whole blood” value ([2]; during the 9-day rest period) of the same compound?
Answer: Its value is “only partially recovered”.

Question: And the “Proteasome inhibition after a single dose” value ([2]; whole blood and PBMCs, dose levels of 15 mg/m^2 and higher, 1 hour after dosing on day 1)?
Answer: The value was over 75%.

Question: And the “Proteasome inhibition after the fifth consecutive day of dosing” value ([2]; whole blood and PBMCs, highest dose groups, 1 h after the fifth dose)?
Answer: The value was over 90%.

Question: What about the Proliferation and apoptosis [3] of the same compound?
Answer: Its Proliferation and apoptosis is “inhibited proliferation and induced apoptosis”.

Question: What about the “Subjects achieving objective tumor responses” value ([4]; 28 of 29 patients evaluable, all responders treated at 11 mg/m^2 and higher) of the same compound?
Answer: Its value is “Four”.

Question: What about the “Subjects with stable disease” value ([4]; across all dose cohorts and diagnoses) of the same compound?
Answer: The value was “nine”.

Question: What about the “Patients with progressive disease while on study” value ([4]; all cohorts) of the same compound?
Answer: Its value is 15 patients.

Question: And the “Average duration on therapy of subjects with stable disease” value ([4]; eight cycles)?
Answer: The value was 116 days.

Question: And the “IgA level by the end of the fifth cycle” value ([4]; person with IgA MM, 11 mg/m^2)?
Answer: Its value is 235 mg/dL.

Question: And the “IgA level within two cycles (10 doses)” value ([4]; person with IgA MM, 11 mg/m^2, from 709 mg/dL)?
Answer: The value was 297 mg/dL.

Question: And the “reduction in serum M-protein” value ([4]; person with Waldenström's macroglobulinemia, after two cycles of 15 mg/m^2)?
Answer: Its value is 25%.

Question: And the “Objective responses in subjects with plasma cell dyscrasias” value ([4]; treated at or above 11 mg/m^2, two MM, one Waldenström's macroglobulinemia)?
Answer: Its value is “Three of six”.

Question: What about the “Proteasome (chymotrypsin-like activity) inhibition” value [5] of the same compound?
Answer: The value was over 80%.

Question: And the “AUCinf, Mean” value (Plasma pharmacokinetics; [7])?
Answer: Its value is 4,463 g·mL/h.

Question: And the “AUClast, Mean” value (Plasma pharmacokinetics; [7])?
Answer: The value was 4,457 ng·mL/h.

Question: What about the “AUCinf, Mean” value (Plasma pharmacokinetics; [8]) of the same compound?
Answer: The value was 9,760 g·mL/h.

Question: What about the “AUClast, Mean” value (Plasma pharmacokinetics; [8]) of the same compound?
Answer: Its value is 9,728 ng·mL/h.

Question: And the “AUCinf, Mean” value (Plasma pharmacokinetics; [9])?
Answer: Its value is 23,660 g·mL/h.

Question: What about the “AUClast, Mean” value (Plasma pharmacokinetics; [9]) of the same compound?
Answer: The value was 23,123 ng·mL/h.

Question: What about the half-life (Plasma pharmacokinetics) of the same compound?
Answer: The half-life was under 30 min.

Question: And the C0 (Plasma pharmacokinetics; 11 mg/m2)?
Answer: The C0 was 762 ng/mL.

Question: What about the Cmax (Plasma pharmacokinetics; 11 mg/m2) of the same compound?
Answer: Its Cmax is 90.2 ng/mL.

Question: What about the Tmax (Plasma pharmacokinetics; 11 mg/m2) of the same compound?
Answer: Its Tmax is 9 min.

Question: What about the clearance (Plasma pharmacokinetics; 11 mg/m2) of the same compound?
Answer: The clearance was 5060 mL/min.

Question: And the half-life (Plasma pharmacokinetics; 11 mg/m2)?
Answer: The half-life was 25.3 min.

Question: What about the C0 (Plasma pharmacokinetics; 15 mg/m2) of the same compound?
Answer: Its C0 is 2120 ng/mL.

Question: What about the Cmax (Plasma pharmacokinetics; 15 mg/m2) of the same compound?
Answer: The Cmax was 326 ng/mL.

Question: And the Tmax (Plasma pharmacokinetics; 15 mg/m2)?
Answer: The Tmax was 5.8 min.

Question: And the clearance (Plasma pharmacokinetics; 15 mg/m2)?
Answer: The clearance was 7050 mL/min.

Question: What about the half-life (Plasma pharmacokinetics; 15 mg/m2) of the same compound?
Answer: The half-life was 28.9 min.

Question: What about the C0 (Plasma pharmacokinetics; 20 mg/m2) of the same compound?
Answer: Its C0 is 5450 ng/mL.

Question: What about the Cmax (Plasma pharmacokinetics; 20 mg/m2) of the same compound?
Answer: Its Cmax is 683 ng/mL.

Question: And the Tmax (Plasma pharmacokinetics; 20 mg/m2)?
Answer: The Tmax was 6 min.

Question: And the clearance (Plasma pharmacokinetics; 20 mg/m2)?
Answer: Its clearance is 4130 mL/min.

Question: And the half-life (Plasma pharmacokinetics; 20 mg/m2)?
Answer: Its half-life is 17.1 min.

Question: What about the “clearance (in words)” value (Plasma pharmacokinetics; patients, i.v. push) of the same compound?
Answer: The value was “higher than liver blood flow”.

Question: And the “autocrine- and cytokine-dependent proliferation” value [6]?
Answer: Its value is “inhibited autocrine- and cytokine-dependent proliferation”.
